Reference: ChEMBL document CHEMBL4118197, “The discovery and preclinical evaluation of BMS-707035, a potent HIV-1 integrase strand transfer inhibitor” (Bioorg Med Chem Lett, 2018)
In brackets after ≈: the same amount, converted by molar mass.

Columns and labels:
[1] = Drug metabolism in cynomolgus monkey liver microsomes assessed as CYP-mediated metabolism by measuring compound half life; assay type: ADME, Macaca fascicularis
Outline: (§1)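 Microsomal stability with NADPH (CYP-dependent) in rat, cynomolgus, dog and human microsomes; half-life in min.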

[2] = Clearance in Sprague-Dawley rat at 1 mg/kg, iv after 4 hrs; assay type: ADME, organism-based; settings: in vivo
Outline: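 Male Sprague-Dawley rats given 1 mpk IV in PEG400/ethanol (90:10); blood sampled at 5 and 30 min and 1, 2 and 4 h post-dose; clearance from plasma profile.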

Cytochrome P450 2D6 = Cytochrome P450 2D6 (Homo sapiens, UniProt P10635); assay: Inhibition of human CYP2D6; assay type: ADME
[3] = Protein binding in rat plasma; assay type: ADME, cell-free; settings: read-out: PPB (converted)
HepG2 = assay: Cytotoxicity against human HepG2 cells; assay type: cell-based
[4] = Drug metabolism in dog liver microsomes assessed as CYP-mediated metabolism by measuring compound half life; assay type: ADME, Canis lupus familiaris; outline: as §1
[5] = Tmax in cynomolgus monkey at 5 mg/kg, po; assay type: ADME, organism-based, Macaca fascicularis; settings: in vivo
[6] = Clearance in Beagle dog at 1 mg/kg, iv; assay type: ADME, organism-based, Canis lupus familiaris; settings: in vivo
Outline: (§2)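 Single IV (about 1 mg/kg) and oral (about 5 mg/kg) doses in rat, cynomolgus monkey and dog; CL, t1/2, Vss, Cmax, tmax, AUC and oral bioavailability F derived from plasma concentration-time data.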

Salmonella typhimurium [7] = assay: Genotoxicity in Salmonella typhimurium TA98 at =<5000 ug/plate in presence of metabolic activators by Ames test; assay type: toxicity, organism-based; settings: salmonella enterica subsp. enterica serovar typhimurium
Outline: (§3)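 Bacterial reverse mutation (Ames) test, Salmonella typhimurium TA98 and TA100, up to 5000 µg/plate, with and without metabolic activation.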

[8] = Oral bioavailability in Sprague-Dawley rat at 4.4 mg/kg; assay type: ADME, organism-based; settings: in vivo; outline: as §2
Cytochrome P450 1A2 = target: T1, Cytochrome P450 1A2 (Homo sapiens, UniProt P05177); assay: Inhibition of human CYP1A2; assay type: ADME
T1 sequence (P05177 whole entry): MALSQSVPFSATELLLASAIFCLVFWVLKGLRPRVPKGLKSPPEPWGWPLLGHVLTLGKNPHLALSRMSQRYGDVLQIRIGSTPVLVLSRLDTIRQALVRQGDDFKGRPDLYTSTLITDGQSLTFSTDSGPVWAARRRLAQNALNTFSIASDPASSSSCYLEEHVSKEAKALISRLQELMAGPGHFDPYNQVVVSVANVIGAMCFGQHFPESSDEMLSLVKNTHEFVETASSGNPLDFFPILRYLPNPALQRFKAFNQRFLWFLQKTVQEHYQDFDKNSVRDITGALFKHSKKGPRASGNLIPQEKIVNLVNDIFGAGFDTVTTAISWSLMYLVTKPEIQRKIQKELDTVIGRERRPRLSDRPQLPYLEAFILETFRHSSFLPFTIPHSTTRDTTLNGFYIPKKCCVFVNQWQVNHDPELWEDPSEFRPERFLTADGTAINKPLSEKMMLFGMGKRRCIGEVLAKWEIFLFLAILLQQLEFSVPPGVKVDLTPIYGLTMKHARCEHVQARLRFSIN

[9] = Ssolubility of the compound at pH 6.1; assay type: physicochemical; settings: buffer
CHO = assay: Genotoxicity in CHO cells at up to 0.36 mM after 22.5 hrs in absence of metabolic activators by micronucleus assay; assay type: toxicity, cell-based, Cricetulus griseus; settings: chinese hamster
Outline: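 Cytokinesis-blocked micronucleus test in cultured CHO cells: up to 1.4 mM (500 µg/mL) for 3 h with metabolic activation, or up to 0.36 mM for 22.5 h without activation.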

Salmonella typhimurium [10] = assay: Genotoxicity in Salmonella typhimurium TA98 at =<5000 ug/plate in absence of metabolic activators by Ames test; assay type: toxicity, organism-based; settings: salmonella enterica subsp. enterica serovar typhimurium; outline: as §3
[11] = Lipophilicity, log D of the compound at pH 6.5; assay type: physicochemical; settings: buffer
Outline: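 LogD determined experimentally at pH 6.5.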

[12] = Drug uptake in normal healthy human at 600 mg, po qd after 24 hrs; assay type: ADME, organism-based; settings: in vivo, read-out: Drug uptake
Outline: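 Healthy volunteers given 600 mg orally once daily; mean plasma concentration measured 24 h post-dose (C24h).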

[13] = Volume of distribution at steady state in Beagle dog at 1 mg/kg, iv; assay type: ADME, organism-based, Canis lupus familiaris; settings: in vivo, read-out: Vdss
Canis familiaris = organism: Canis familiaris; assay: Toxicity in dog assessed as occurence of convulsions; assay type: organism-based, Canis lupus familiaris; settings: in vivo
[14] = Cmax in Sprague-Dawley rat at 4.4 mg/kg, po; assay type: ADME, organism-based; design: dose 4.4 mg/kg, route oral; settings: in vivo; outline: as §2
[15] = Protein binding in cynomolgus monkey plasma; assay type: ADME, cell-free, Macaca fascicularis; settings: read-out: PPB (converted)
[16] = Protein binding in human plasma; assay type: ADME, cell-free; settings: read-out: PPB (converted)
[17] = Dissociation constant, pKa of the compound; assay type: physicochemical
[18] = AUC in cynomolgus monkey at 5 mg/kg, po; assay type: ADME, organism-based, Macaca fascicularis; settings: in vivo; outline: as §2
[19] = Oral bioavailability in cynomolgus monkey at 5 mg/kg; assay type: ADME, organism-based, Macaca fascicularis; settings: in vivo; outline: as §2
[20] = Permeability across basolateral to apical side in human Caco2 cells at 3 uM; assay type: ADME, cell-based; settings: Caco-2, read-out: permeability
Outline: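 Caco-2 monolayer permeability at 3 µM, apical-to-basolateral and basolateral-to-apical, reported in nm/sec.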

Cytochrome P450 2C19 = Cytochrome P450 2C19 (Homo sapiens, UniProt P33261); assay: Inhibition of human CYP2C19; assay type: ADME
[21] = Tmax in Sprague-Dawley rat at 4.4 mg/kg, po; assay type: ADME, organism-based; settings: in vivo
[22] = Clearance in cynomolgus monkey at 1 mg/kg, iv; assay type: ADME, organism-based, Macaca fascicularis; settings: in vivo; outline: as §2
[23] = Cmax in dog in 12 month toxicology study; assay type: ADME, organism-based, Canis lupus familiaris; settings: in vivo
[24] = target: Human immunodeficiency virus type 1 integrase (Human immunodeficiency virus 1, UniProt Q7ZJM1); assay: Inhibition of HIV1 integrase strand transfer activity
Sequence of Human immunodeficiency virus type 1 integrase (Q7ZJM1 whole entry): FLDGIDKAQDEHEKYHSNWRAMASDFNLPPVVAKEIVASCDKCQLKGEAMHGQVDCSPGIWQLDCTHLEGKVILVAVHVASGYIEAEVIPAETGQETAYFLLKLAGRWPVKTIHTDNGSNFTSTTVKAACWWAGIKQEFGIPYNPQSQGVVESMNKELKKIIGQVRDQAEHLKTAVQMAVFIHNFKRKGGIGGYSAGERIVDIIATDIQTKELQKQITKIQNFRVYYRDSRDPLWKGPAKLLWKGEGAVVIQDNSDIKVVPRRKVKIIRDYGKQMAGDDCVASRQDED

Sequence of Cytochrome P450 2D6 (P10635 whole entry): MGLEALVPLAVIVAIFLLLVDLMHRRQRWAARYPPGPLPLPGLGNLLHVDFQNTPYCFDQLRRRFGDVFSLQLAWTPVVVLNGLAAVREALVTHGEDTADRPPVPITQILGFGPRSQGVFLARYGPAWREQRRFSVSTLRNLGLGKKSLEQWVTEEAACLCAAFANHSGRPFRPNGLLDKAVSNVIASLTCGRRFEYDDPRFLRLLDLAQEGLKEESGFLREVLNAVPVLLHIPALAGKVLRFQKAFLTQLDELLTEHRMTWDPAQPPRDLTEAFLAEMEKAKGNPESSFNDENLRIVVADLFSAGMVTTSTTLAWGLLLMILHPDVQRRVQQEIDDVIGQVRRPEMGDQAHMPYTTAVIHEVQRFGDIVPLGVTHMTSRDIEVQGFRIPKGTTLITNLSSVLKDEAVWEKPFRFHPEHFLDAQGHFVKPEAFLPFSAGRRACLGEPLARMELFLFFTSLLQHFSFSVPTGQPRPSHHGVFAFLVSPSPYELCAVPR
Sequence of Cytochrome P450 2C19 (P33261 whole entry): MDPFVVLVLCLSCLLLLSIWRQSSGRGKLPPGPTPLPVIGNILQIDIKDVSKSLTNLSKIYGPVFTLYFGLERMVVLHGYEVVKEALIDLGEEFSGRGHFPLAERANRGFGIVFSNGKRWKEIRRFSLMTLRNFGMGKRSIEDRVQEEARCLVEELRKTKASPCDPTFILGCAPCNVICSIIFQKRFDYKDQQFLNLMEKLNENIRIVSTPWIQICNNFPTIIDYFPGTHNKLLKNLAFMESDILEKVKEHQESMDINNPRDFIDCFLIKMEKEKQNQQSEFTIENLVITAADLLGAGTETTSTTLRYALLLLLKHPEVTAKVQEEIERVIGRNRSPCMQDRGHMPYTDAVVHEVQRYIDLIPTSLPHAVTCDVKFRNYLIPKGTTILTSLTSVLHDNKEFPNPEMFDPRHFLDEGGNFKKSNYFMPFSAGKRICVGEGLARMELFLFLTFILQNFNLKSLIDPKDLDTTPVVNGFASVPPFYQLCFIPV

Which results are given for `CC1(C)OCCn2c1nc(C(=O)NCc1ccc(F)cc1)c(O)c2=O`?
half-life [1]: 96 min; clearance [2]: 9.6 mL/min/kg; IC50 (Cytochrome P450 2D6): > 40 µM; fraction unbound [3]: 0.063; IC50 (HepG2): ≥ 45 µM; half-life [4]: 107 min; Tmax [5]: 15 min; clearance [6]: 2 mL/min/kg; Activity (Salmonella typhimurium [7]): Non-Toxic; bioavailability [8]: 86%; IC50 (Cytochrome P450 1A2): > 40 µM; solubility [9]: 21 µg/mL (≈ 60.5 µM); Activity (CHO): Non-Toxic; Activity (Salmonella typhimurium [10]): Non-Toxic; logD [11]: 2.02; concentration at 24 h [12]: 340 ng/mL; Vd [13]: 0.45 L/kg; Activity (Canis familiaris): Toxic; Cmax [14]: 4.51 µM; fraction unbound [15]: 0.041; fraction unbound [16]: 0.024; pKa [17]: 6.6; AUC [18]: 19.2 µM·h; bioavailability [19]: 56%; Papp B→A at 3 µM [20]: 24 ×10⁻⁶ cm/s; IC50 (Cytochrome P450 2C19): > 40 µM; Tmax [21]: 15 min; clearance [22]: 6.8 mL/min/kg; Cmax at 12 month [23]: ≥ 67 µg/mL; IC50 [24]: 3 nM
